ChEMBL document CHEMBL4732200, “Synthesis and antiviral activity of a series of novel quinoline derivatives as anti-RSV or anti-IAV agents” (Eur J Med Chem, 2021)
Active and inactive are the calls of the source. No cut-off for these calls is given here.

Columns and labels:
[1] = Selectivity index, ratio of CC50 for cytotoxicity against human HEp-2 cells to IC50 for antiviral activity against RSV Long expressing mGFP infected in HEp-2 cells; format: toxicity, cell-based; details: read-out: Ratio CC50/IC50
[2] = test system: Respiratory syncytial virus; test: Antiviral activity against RSV Long expressing mGFP infected in HEp-2 cells assessed as reduction in viral replication after 48 hrs by MTS assay; format: functional, organism-based; details: human respiratory syncytial virus, HEp-2, 48 h
How it was run: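 HEp-2 cells plated in 96-well plates; after 24 h, virus alone or virus plus compound added; 48 h incubation. MTS (2 mg/ml) added for 3 h at 37 °C, 5% CO2; absorbance read at 490 nm. Controls were mock-treated cells (uninfected, or infected without compound), with cell activity set as 100%.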

[3] = Cytotoxicity against human HEp-2 cells assessed as reduction in cell viability after 48 hrs by MTS assay; format: cell-based
[4] = test system: Respiratory syncytial virus; test: Potency index, ratio of ribavirin IC50 to test compound IC50 for antiviral activity against RSV Long expressing mGFP infected in HEp-2 cells; format: functional
Influenza A virus [5] = test: Antiviral activity against Influenza A virus A/WSN/33(H1N1) infected in human HEK-293T cells assessed as inhibition of viral replication after 48 hrs by CCK-8 assay; format: functional, organism-based; details: A/WSN/1933(H1N1)
HEK-293T = test: Cytotoxicity against human HEK-293T cells assessed as reduction in cell viability after 48 hrs by CCK-8 assay; format: cell-based
How it was run: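 Cytotoxicity in 293T cells in 96-well plates incubated with compounds at six concentrations (top 200) for 48 h. CCK-8 solution added and OD read at 450 nm. DMSO-only cells served as control.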

[6] = Selectivity index, ratio of CC50 for cytotoxicity against human HEK-293T cells to IC50 for antiviral activity against Influenza A virus A/WSN/33(H1N1) […] cells; format: toxicity, cell-based; details: read-out: Ratio CC50/IC50
HEK293T = test: (§1) Inhibition of Influenza A virus A/WSN/33(H1N1) RNA polymerase expressed in HEK-293T cells after 24 hrs by dual luciferase reporter gene assay; format: cell-based
How it was run: (§2)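 HEK293T cells transfected with pCAGGS plasmids for PB2, PB1, PA and NP, plus a pol-driven firefly luciferase reporter and SV40-Renilla, with or without compound at the indicated concentrations. vRNA transcription read as firefly and Renilla luciferase at 24 h post-transfection.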

[7] = as §1; format: cell-based, HEK293T; how it was run: as §2
Influenza A virus [8] = test: Potency index, ratio of ribavirin IC50 to test compound IC50 for antiviral activity against Influenza A virus A/WSN/33(H1N1) infected in human HEK-293T cells; format: functional, A/WSN/1933(H1N1)
Influenza A virus [9] = test: Antiviral activity against Influenza A virus A/WSN/33(H1N1) infected in human A549 cells assessed as inhibition of viral replication at 10 uM after 2 to 6 hrs; format: functional, organism-based; details: A/WSN/1933(H1N1), time 2-6 hrs
Influenza A virus [10] = test: Antiviral activity against Influenza A virus A/WSN/33(H1N1) infected in human HEK-293T cells assessed as inhibition of viral replication at 10 uM after 48 hrs by CCK-8 assay relative to control; format: functional, A/WSN/1933(H1N1); parameters: scale not given: the % may be the effect or the level left

## O=C(COc1cccc2ccc(Cl)nc12)NCc1ccccc1
[1]
  selectivity ratio: 25.6
[2]
  IC50: 20.7 µM
[3]
  CC50 at 48 h: 528 µM

## CS(=O)(=O)c1ccc(CNC(=O)COc2cccc3ccc(N4CCCC4)nc23)cc1
[1]
  selectivity ratio: 6.14
[2]
  IC50: 221 µM
[3]
  CC50 at 48 h: 1360 µM

## O=C(COc1cccc2ccc(N3CCCC3)nc12)Nc1ccccc1
[1]
  selectivity ratio: 18.4
[2]
  IC50: 16.5 µM
[3]
  CC50 at 48 h: 304 µM

## COc1ccc(CNC(=O)COc2cccc3ccc(N4CCCC4)nc23)cc1
[1]
  selectivity ratio: 673
[2]
  IC50: 3.7 µM
[3]
  CC50 at 48 h: 2490 µM
[4]
  Ratio IC50: 2.5

## O=C(COc1cccc2ccc(N3CCCC3)nc12)NC12CC3CC(CC(C3)C1)C2
Influenza A virus [5]
  IC50: 11.5 µM
HEK-293T
  IC50: > 100 µM
[6]
  selectivity ratio: > 8.73

## O=C(COc1cccc2ccc(N3CCOCC3)nc12)NCc1ccccc1
[1]
  selectivity ratio: 1.28
[2]
  IC50: 36.1 µM
[3]
  CC50 at 48 h: 46.2 µM

## CNc1ccc2cccc(OCC(=O)NCc3ccccc3)c2n1
[1]
  selectivity ratio: 9.2
[2]
  IC50: 10.3 µM
[3]
  CC50 at 48 h: 94.8 µM

## COc1cccc(CNC(=O)COc2cccc3ccc(N4CCCC4)nc23)c1
[1]
  selectivity ratio: 10.7
[2]
  IC50: 6.93 µM
[3]
  CC50 at 48 h: 74.3 µM
[4]
  Ratio IC50: 2.5

## O=C(COc1cccc2ccc(N3CCCC3)nc12)NCc1cccc(Cl)c1
[1]
  selectivity ratio: 2.41
[2]
  IC50: 30.2 µM
[3]
  CC50 at 48 h: 73 µM

## O=C(COc1cccc2ccc(N3CCCCC3)nc12)NCc1ccccc1
[1]
  selectivity ratio: 66.7
[2]
  IC50: 26.1 µM
[3]
  CC50 at 48 h: 1740 µM

## O=C(COc1cccc2ccc(N3CCCC3)nc12)NCc1cccc(F)c1
[1]
  selectivity ratio: 0.15
[2]
  IC50: 2920 µM
[3]
  CC50 at 48 h: 444 µM

## O=C(COc1cccc2ccc(N3CCCC3)nc12)NCc1ccco1
[1]
  selectivity ratio: 10.9
[2]
  IC50: 22.9 µM
[3]
  CC50 at 48 h: 249 µM

## CCOc1ccccc1NC(=O)COc1cccc2ccc(N3CCCC3)nc12
[1]
  selectivity ratio: 31.5
[2]
  IC50: 33.2 µM
[3]
  CC50 at 48 h: 1040 µM

## CC(C)(C)OC(=O)N1CCN(c2ccc3cccc(OCC(=O)NCc4ccccc4)c3n2)CC1
Influenza A virus [5]
  IC50: 1.87 µM
HEK293T
  inhibition: Dose-dependent effect
[7]
  IC50: 1.93 µM
HEK-293T
  IC50: > 100 µM
Influenza A virus [8]
  Ratio IC50: 8.2
[6]
  selectivity ratio: > 53.5
Influenza A virus [9]
  Activity: Active
[1]
  selectivity ratio: 80.9
[2]
  IC50: 16.9 µM
[3]
  CC50 at 48 h: 1370 µM
Influenza A virus [10]
  Activity: >70%

## O=C(COc1cccc2ccc(N3CCCC3)nc12)NCc1ccc(C(F)(F)F)cc1
Influenza A virus [5]
  IC50: 36.1 µM
HEK-293T
  IC50: > 100 µM
[6]
  selectivity ratio: > 2.77
[1]
  selectivity ratio: 11.8
[2]
  IC50: 27.8 µM
[3]
  CC50 at 48 h: 327 µM

## CC(C)(C)OC(=O)N[C@H]1CCN(c2ccc3cccc(OCC(=O)NCc4ccccc4)c3n2)C1
Influenza A virus [5]
  IC50: 5.11 µM
HEK-293T
  IC50: 58 µM
[6]
  selectivity ratio: 11.3
[1]
  selectivity ratio: 9.59
[2]
  IC50: 4.57 µM
[3]
  CC50 at 48 h: 43.8 µM
Influenza A virus [10]
  Activity: >70%
[4]
  Ratio IC50: 2.5

## c1cc(OCCCCN2CCOCC2)c2nc(N3CCCC3)ccc2c1
[1]
  selectivity ratio: 59.6
[2]
  IC50: 11.6 µM
[3]
  CC50 at 48 h: 691 µM

## CCOc1ccccc1CNC(=O)COc1cccc2ccc(N3CCCC3)nc12
Influenza A virus [5]
  IC50: 7.46 µM
HEK-293T
  IC50: > 100 µM
[6]
  selectivity ratio: > 13.4
[1]
  selectivity ratio: 2.48
[2]
  IC50: 45.7 µM
[3]
  CC50 at 48 h: 113 µM

## O=C(COc1cccc2ccc(N3CCCC3)nc12)NCc1ccc(Cl)cc1
[1]
  selectivity ratio: 6.26
[2]
  IC50: 39.2 µM
[3]
  CC50 at 48 h: 245 µM

## O=C(COc1cccc2ccc(N3CCCC3)nc12)NCC1CC1
[1]
  selectivity ratio: 20
[2]
  IC50: 29 µM
[3]
  CC50 at 48 h: 580 µM

## CN1CCN(c2ccc3cccc(OCC(=O)NCc4ccccc4)c3n2)CC1
Influenza A virus [5]
  IC50: 9.87 µM
HEK-293T
  IC50: > 100 µM
[6]
  selectivity ratio: > 10.1
[1]
  selectivity ratio: 13.7
[2]
  IC50: 19.3 µM
[3]
  CC50 at 48 h: 264 µM

## CN(C)c1ccc2cccc(OCC(=O)NCc3ccccc3)c2n1
Influenza A virus [5]
  IC50: 14.2 µM
HEK-293T
  IC50: > 100 µM
[6]
  selectivity ratio: > 7.02
[1]
  selectivity ratio: 54.1
[2]
  IC50: 3.1 µM
[3]
  CC50 at 48 h: 168 µM
[4]
  Ratio IC50: 2.5

## O=C(COc1cccc2ccc(N3CCCC3)nc12)NCc1ccccc1Br
[1]
  selectivity ratio: 1.71
[2]
  IC50: 182 µM
[3]
  CC50 at 48 h: 312 µM

## c1cc(OCCCN2CCOCC2)c2nc(N3CCCC3)ccc2c1
Influenza A virus [5]
  IC50: 50.7 µM
HEK-293T
  IC50: > 100 µM
[6]
  selectivity ratio: > 1.97
[1]
  selectivity ratio: 39.2
[2]
  IC50: 14.1 µM
[3]
  CC50 at 48 h: 552 µM

## CCOC(=O)COc1cccc2ccc(N3CCCC3)nc12
[1]
  selectivity ratio: 50.3
[2]
  IC50: 16.4 µM
[3]
  CC50 at 48 h: 826 µM

## O=C(COc1cccc2ccc(N3CCCC3)nc12)NCc1ccccc1
Influenza A virus [5]
  IC50: 13.3 µM
HEK-293T
  IC50: > 100 µM
[6]
  selectivity ratio: > 7.5
[1]
  selectivity ratio: 9.68
[2]
  IC50: 55.8 µM
[3]
  CC50 at 48 h: 540 µM

## O=C(COc1cccc2ccc(N3CCCC3)nc12)NCc1ccc(Br)cc1
Influenza A virus [5]
  IC50: 42.3 µM
HEK-293T
  IC50: > 100 µM
[6]
  selectivity ratio: > 2.36

## CC(C)(C)OC(=O)N[C@@H]1CCN(c2ccc3cccc(OCC(=O)NCc4ccccc4)c3n2)C1
Influenza A virus [5]
  IC50: 4.99 µM
HEK-293T
  IC50: 49.9 µM
[6]
  selectivity ratio: 9.99
[1]
  selectivity ratio: 1.66
[2]
  IC50: 35.3 µM
[3]
  CC50 at 48 h: 58.6 µM
Influenza A virus [10]
  Activity: >70%

## NC(=O)c1ncn([C@@H]2O[C@H](CO)[C@@H](O)[C@H]2O)n1 [RIBAVIRIN]
HEK-293T
  IC50: > 100 µM
[6]
  selectivity ratio: > 6.51
[1]
  selectivity ratio: 175
[2]
  IC50: 17.3 µM
[3]
  CC50 at 48 h: 3040 µM

## O=C(COc1cccc2ccc(N3CCCC3)nc12)NCc1ccc(F)cc1
[1]
  selectivity ratio: 483
[2]
  IC50: 4.41 µM
[3]
  CC50 at 48 h: 2130 µM
[4]
  Ratio IC50: 2.5

## c1cc(OCCCCCN2CCOCC2)c2nc(N3CCCC3)ccc2c1
Influenza A virus [5]
  IC50: 32.4 µM
HEK-293T
  IC50: > 100 µM
[6]
  selectivity ratio: > 3.08
[1]
  selectivity ratio: 5.52
[2]
  IC50: 31.3 µM
[3]
  CC50 at 48 h: 173 µM
